From PubChem BioAssay AID1424 (The Scripps Research Institute Molecular Screening Center, 2008)
The campaign covered roughly 220,000 compounds. About 390 (0.18%) were called active. Shown is part of a subset that was picked to be rich in actives. A number with no mark means an inactive call.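 The calls were made as follows: active = activation above its plate's cutoff, the mean activation of test wells on that plate plus 3 SD (cut at about 19% in these data); inactive = the rest.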

tested on: transient receptor potential cation channel N1 (TRPN1/NompC), Danio rerio; test: TRPN1 activation via calcium influx – cell-based, HEK293, calcium fluorescence, zebrafish, primary screen (AID 1424); settings: HEK293 zebrafish TRPN1-YFP, Fluo-8 calcium fluorescence; at 3 µM; stronger effect = higher value; 100% = response to 87 µM carbachol;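 also: 0% = DMSO alone and 100% = 87 µM carbachol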
Procedure, shortened: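 Assay system: Zebrafish TRPN1-YFP in HEK293 cells | Incubation: Dye loading 1 h at 37 °C, then 30 min room temperature | Measured by: Kinetic Fluo-8 fluorescence, ex 470-495, em 515-575 nm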

Row | SMILES | activation
1 | CCOC(=O)CC1C(=O)NCCN1c1nc2c(C)cccn2c(=O)c1/C=C1\SC(=S)N(C(C)CC)C1=O (stereo not given) | 23.3% (active)
2 | Fc1ccc(NC(=S)N2CCc3[nH]c4ccccc4c3C2)cc1 | 3.02%
3 | CC(C)(C)NC(=O)CN(C(=O)c1csnn1)c1ccccc1-c1ccccc1 | 1.04%
4 | O=C(NC(Nc1nc2ccc([N+](=O)[O-])cc2s1)(C(F)(F)F)C(F)(F)F)c1ccccc1 | 27.4% (active)
5 | COc1ccc(OCc2n[nH]c(=S)n2N)cc1 | 0.96%
6 | Cc1ccc(N2CCN(S(=O)(=O)c3ccc(F)cc3)CC2)c(C)c1 | -1.18%
7 | Cc1cc(C)n(C(=O)CCNC(=O)c2ccccc2Cl)n1 | 0.31%
8 | O=C(COC(=O)c1ccc(F)cc1F)Nc1ncccn1 | -0.68%
9 | O=C1CC(N2CCN(c3ccc(F)cc3)CC2)C(=O)N1c1ccccc1 (stereo not given) | 0.96%
10 | O=C(NCCCn1ccnc1)C(=O)NCC1OCCN1S(=O)(=O)c1cc(F)ccc1F (stereo not given) | 1%
11 | CC(C[N+](C)(C)C)OC(N)=O (stereo not given) | 0.21%
12 | COc1cc(/C=C(\C#N)c2nc3c(s2)CC(C)CC3)ccc1O (stereo not given) | 9.23%
13 | Cc1ccc2[nH]cc(CCNC(=O)c3ccc([N+](=O)[O-])cc3)c2c1 | -0.48%
14 | Cc1cc(C(=O)NNC(=S)Nc2ccccc2C)cs1 | 3.43%
15 | COc1ccc(OCCCn2cccc2/C=C2/C(=N)N3OC(C)=CC3=NC2=O)cc1 | 1.04%
16 | Cc1ccccc1NC(=S)NNC(=O)c1cccc(Br)c1 | 2.03%
17 | O=C(O)CCn1c(SCc2cc(=O)n3ccccc3n2)nc2ccsc2c1=O | 0.55%
18 | Cc1cccn2c(=O)c(/C=C3\SC(=S)N(CC(C)C)C3=O)c(NCCCOC(C)C)nc12 | 1.73%
19 | CSc1ncccc1C(=O)OCc1ccc(Br)cc1 | -0.54%
20 | COc1ccc(COC(=O)N/N=C(\C)CC(=O)Nc2ccc(Cl)cc2)cc1 | -1.28%
21 | CCN1/C(=C\c2ccc3ccccc3[n+]2CC)Sc2cc(C)ccc21 | 38.4% (active)
22 | Cc1ccc(N2C(=O)CC(N3CCSCC3)C2=O)c(C)c1 (stereo not given) | 40.3% (active)
23 | Cc1ccc(NC(=O)Nc2nnc(-c3ccncc3)s2)cc1 | 20.7% (active)
24 | CCO/N=C(/C)c1c(O)cc(-c2ccccc2)n(-c2ccccc2)c1=O | 0.61%
25 | CN1CCN(c2cc3c(cc2F)c(=O)c(C(=O)O)cn3CCF)CC1 | 1.93%

Row | SMILES | activation
26 | O=C(COC(=O)c1ccco1)NCc1ccc(Cl)cc1 | 0.49%
27 | CCn1c(=S)[nH]c2sc3c(c2c1=O)CCCCC3 | 0.92%
28 | Cc1occc1C(=O)Nc1nnc(-c2ccncc2)s1 | 0.89%
29 | C/C=N/N(c1ccccc1)c1ccccc1 | 0.69%
30 | CCCCC(=O)NNC(=S)NC(=O)C(c1ccccc1)c1ccccc1 | 84.8% (active)
31 | COc1ccc(C(=O)N/N=c2\oc3ccccc3cc2C(N)=O)cc1 | 1.99%
32 | CC1=NN(Cc2ccccc2)C(=O)/C1=C/c1ccc(N(C)C)cc1 | -3.57%
33 | Cc1cc(C)c(S(=O)(=O)N2CCOCC2)cc1C | -0.54%
34 | Cc1nc(S(=O)(=O)c2ccc(Br)cc2)nc2c1CCC2 | 0.17%
35 | COC(=O)c1ccccc1NC(=O)c1ccccc1NS(C)(=O)=O | -1.95%
36 | COc1ccccc1C1CC(=O)n2c(nc(-c3ccccc3)c2-c2ccccc2)S1 (stereo not given) | -0.42%
37 | CCOc1cc(/C=C2/C(=N)N3OC(C)=CC3=NC2=O)ccc1OC | -0.5%
38 | O=C(O)CCC(=O)Nc1nc2ccc([N+](=O)[O-])cc2s1 | -0.08%
39 | CCN1/C(=C/C(=S)Nc2ccccc2)Sc2ccccc21 | -1.89%
40 | Cc1ccc(O)c(NC(=S)NC(=O)COc2ccc(Br)cc2)c1 | 30.4% (active)
41 | COc1cc(C(=O)OC(C)C(=O)NCC2CCCCC2)cc(NC(=O)c2ccco2)c1OC (stereo not given) | -0.78%
42 | CC(=O)Nc1ccc(CN2CCN(Cc3ccc(F)c(F)c3)C(CCO)C2)cc1 (stereo not given) | 2.06%
43 | COC(=O)c1cc(NC(=O)Cc2ccccc2[N+](=O)[O-])ccc1Cl | -1.23%
44 | COc1cc(OC)c(-n2c(C)cc(C=O)c2C)cc1Cl | -1.14%
45 | Cc1nc(=O)c(-c2ccccc2)c(C)n1-c1ccc(Br)cc1 | 1.06%
46 | CNC(=O)c1ccsc1NC(=O)c1ccc(S(=O)(=O)N2CCOCC2)cc1 | 2.83%
47 | O=C(CNCc1ccc(Cl)cc1)Nc1cccc(C(=O)O)c1 | 0.21%
48 | CC(C)Cc1nc(Cl)c(C#N)c2c1CCC2 | -2.32%
49 | O=C(c1snnc1-c1ccccc1)N1CCOCC1 | -0.06%
50 | COc1ccc(N2C(=O)c3ccccc3NC2c2ccc(OC)c(CN3CCOCC3)c2)cc1 (stereo not given) | 0.64%

Row | SMILES | activation
51 | CCN1CCN(CCNC(=O)c2ccc(/C=C3/Sc4ccccc4N(Cc4cccc(C)c4)C3=O)cc2)CC1 | 4.77%
52 | O=c1[nH]c2c(c(=O)n1Cc1ccccc1)CCC2 | -0.42%
53 | CN(CC(=O)Nc1cccc(F)c1)CC(=O)Nc1cccc([N+](=O)[O-])c1 | 44.2% (active)
54 | COC(=O)c1ccc(NC(=O)c2ccccc2NS(=O)(=O)c2ccccc2)cc1 | 19.8% (active)
55 | CC1Cc2ccccc2N1CC(=O)Nc1ccc(S(N)(=O)=O)cc1 (stereo not given) | 1.19%
56 | COc1ccc(C(C)=O)cc1COc1ccc(Cl)c(C)c1 | 0.81%
57 | CC(=O)Nc1ccc(S(=O)(=O)NC2(C(F)(F)F)C(=O)Nc3c2c(=O)[nH]c(=O)n3Cc2ccccc2)cc1 (stereo not given) | 2.33%
58 | CC(=O)c1c(C)[nH]c(=S)c(C#N)c1-c1ccc(F)cc1 | -0.66%
59 | CCOC(=O)CC1C(=O)NCCN1C(=O)COc1ccc(Br)cc1C (stereo not given) | -0.63%
60 | CC(=O)c1sc(NC(=O)C2=NN(c3ccccc3)C(=O)CC2)nc1C | 0.7%
61 | COc1cc(NC(=S)NCCSc2ccc(C)cc2)cc(OC)c1 | -3.08%
62 | COc1ccccc1CSc1ncc(-c2ccc([N+](=O)[O-])cc2)[nH]1 | -2.17%
63 | COc1cccc(NC(=O)COC(=O)CCOc2ccccc2OC)c1 | -1.34%
64 | Cc1nn(-c2ccccc2)c(NC(=O)c2cccs2)c(-c2ccc(Cl)cc2)c1=O | -0.42%
65 | CC(C)(C)c1cnnn1-c1ccc([N+](=O)[O-])cc1 | 1.54%
66 | O=C(O)c1cccc(N2C(=O)Nc3ccccc3N2O)c1 | -0.51%
67 | CC(=O)Nc1ccc(S(=O)(=O)Nc2ccc(-c3ccc4nnc(C)n4n3)cc2)cc1 | 0.58%
68 | Cn1nnnc1-c1cc(Cl)cc(Cl)c1 | -0.59%
69 | Nc1c(C(=O)c2cccs2)sc2nsc(SCCN3CCCCC3)c12 | 33.7% (active)
70 | COCc1c(N)c(C)nc(Cl)c1C#N | -0.99%
71 | CN1CCN(NC(=O)c2ccc(S(=O)(=O)N3CCCCCC3)cc2)CC1 | 1.34%
72 | Cc1cc(C)c2[nH]c(=O)c(CN(Cc3ccccc3)C(=S)NCCCN(C)C)cc2c1 | -0.96%
73 | COc1cc(OC)c(C(=O)NC2CCCCCC2)cc1OC | 32.1% (active)
74 | Cc1cc(OCC(=O)NC2CCN(C)CC2)ccc1[N+](=O)[O-] | 1.92%
75 | COC(=O)/C(C#N)=C/c1occc1C | 1.02%
